Results of several laboratories.
Each line is one published result; the experiments were not run side by side.
Target: Mitogen-activated protein kinase kinase kinase 15 (MAP3K15, Homo sapiens, UniProt Q6ZN16)
One construct used (Q6ZN16 1-1313): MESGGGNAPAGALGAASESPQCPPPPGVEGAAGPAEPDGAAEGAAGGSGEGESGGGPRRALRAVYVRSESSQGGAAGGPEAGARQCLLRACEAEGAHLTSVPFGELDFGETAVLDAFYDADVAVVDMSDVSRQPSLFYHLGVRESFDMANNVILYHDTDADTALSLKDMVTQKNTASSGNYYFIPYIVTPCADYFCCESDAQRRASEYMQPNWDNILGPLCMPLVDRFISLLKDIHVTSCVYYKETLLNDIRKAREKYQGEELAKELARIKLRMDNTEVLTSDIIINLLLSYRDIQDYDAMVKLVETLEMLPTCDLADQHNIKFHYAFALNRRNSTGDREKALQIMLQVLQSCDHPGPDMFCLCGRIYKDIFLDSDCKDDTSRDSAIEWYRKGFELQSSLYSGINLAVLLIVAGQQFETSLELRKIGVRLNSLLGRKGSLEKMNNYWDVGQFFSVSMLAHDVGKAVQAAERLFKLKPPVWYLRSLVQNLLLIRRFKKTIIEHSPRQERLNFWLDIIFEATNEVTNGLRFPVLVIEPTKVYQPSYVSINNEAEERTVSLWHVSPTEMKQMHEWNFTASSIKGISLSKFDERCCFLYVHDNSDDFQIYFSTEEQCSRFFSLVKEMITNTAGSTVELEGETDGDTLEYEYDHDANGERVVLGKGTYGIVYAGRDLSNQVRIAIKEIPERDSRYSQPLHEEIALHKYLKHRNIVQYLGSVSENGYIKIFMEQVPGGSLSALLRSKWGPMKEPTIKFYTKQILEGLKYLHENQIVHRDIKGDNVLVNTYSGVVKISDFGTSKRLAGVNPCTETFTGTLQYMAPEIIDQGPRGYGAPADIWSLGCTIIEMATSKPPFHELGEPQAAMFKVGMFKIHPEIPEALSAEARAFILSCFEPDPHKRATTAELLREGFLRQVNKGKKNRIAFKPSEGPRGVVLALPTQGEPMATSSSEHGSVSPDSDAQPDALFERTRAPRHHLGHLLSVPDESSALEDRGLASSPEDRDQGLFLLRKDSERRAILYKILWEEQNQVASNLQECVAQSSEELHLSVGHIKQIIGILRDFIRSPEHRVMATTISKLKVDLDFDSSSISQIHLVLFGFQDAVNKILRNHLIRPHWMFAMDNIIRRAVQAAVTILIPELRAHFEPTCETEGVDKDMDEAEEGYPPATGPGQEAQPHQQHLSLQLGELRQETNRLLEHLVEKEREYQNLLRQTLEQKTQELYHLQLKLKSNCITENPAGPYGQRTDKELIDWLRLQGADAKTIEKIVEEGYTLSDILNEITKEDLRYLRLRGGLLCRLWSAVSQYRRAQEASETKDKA

O=C(Nc1c[nH]nc1C(=O)NC1CCNCC1)c1cc(F)cc(F)c1 — remaining binding (binding; competition with immobilised ligand; 1 µM): 100%
Nc1cnc(N2CCc3cc(S(=O)(=O)Nc4c(F)cc(Cl)cc4F)cc(N4CCCC4=O)c32)nc1 — remaining binding (cell-free assay; competition with immobilised ligand; 1 µM): 100%
C[C@@H](c1ccc(-n2cnc3c(N)ncnc32)cc1)N1CCc2nn(C)c(Cc3ccccc3)c2C1=O — remaining binding (binding; competition with immobilised ligand; 0.1 µM): 60%
CN(C)C(=O)Cn1cc(-c2nc([C@@](C)(c3ccc(-c4cnc(N)nc4)cc3)C3CC3)no2)cn1 — remaining binding (cell-free assay; competition with immobilised ligand; 1 µM): 99%
CN(CCCC(F)(F)F)c1nccc(-c2cnn3ncccc23)n1 — remaining binding (binding; 1 µM): 100%
CCN1CCN(Cc2ccc(C(=O)Nc3ccc(C)c(Oc4ccc5c(c4)CC(=O)N5)c3)cc2C(F)(F)F)CC1 — remaining binding (binding; competition with immobilised ligand; 1 µM): 100%
Cc1cnc(Nc2ccc(C(=O)N3CCC(N4CCCC4)CC3)cc2)nc1-c1cc2ccccc2s1 — remaining binding (binding; competition with immobilised ligand; 1 µM): 38%
C=CC(=O)N1CCC(C(=O)NCC(=O)N2CCN(c3nc(-c4cnc(N)nc4C(F)F)nc(N4CCOCC4)n3)CC2)CC1 — remaining binding (binding; competition with immobilised ligand; 1 µM): 100%
CN(C)c1nccc(-c2cnc3ncccn23)n1 — remaining binding (binding; 1 µM): 100%
CCCOc1ccc([C@@H]2[C@@H](C(=O)O)[C@H](c3ccc4c(c3)OCO4)CN2CC(=O)Nc2c(CC)cccc2CC)cc1 — remaining binding (cell-free assay; competition with immobilised ligand; 1 µM): 99%
COc1cnc(Nc2cccc(S(N)(=O)=O)c2)nc1N1CCN(c2ccccc2)CC1 — remaining binding (binding; competition with immobilised ligand; 1 µM): 78%
CN(c1nccc(-c2cnn3ncccc23)n1)C1CC1 — remaining binding (binding; 1 µM): 100%
Cc1nccc(COC(=O)N2C[C@@H]3[C@@H](CNC(=O)c4ccc5[nH]nnc5c4)[C@@H]3C2)n1 — remaining binding (cell-free assay; competition with immobilised ligand; 1 µM): 95%
CN(C)c1nccc(-c2cnn3ncccc23)n1 — remaining binding (binding; 1 µM): 91%
O=C(c1ccc(Nc2ncc(Cl)c(-c3cc4ccccc4s3)n2)cc1)N1CCC(N2CCCC2)CC1 — remaining binding (binding; competition with immobilised ligand; 1 µM): 55%
COc1ccc2c(c1)O[C@@H](c1ccc(OC)c(OC)c1)C[C@H]2NC(=O)C1(c2ccc3c(c2)OC(F)(F)O3)CC1 — remaining binding (cell-free assay; competition with immobilised ligand; 1 µM): 88%
N[C@H]1CCN(c2nccc(-c3cnn4ncccc34)n2)C1 — remaining binding (binding; 1 µM): 83%
O=C(c1ccc(Nc2nccc(-c3cc4ccccc4s3)n2)cc1)N1CCC(N2CCCC2)CC1 — remaining binding (binding; competition with immobilised ligand; 1 µM): 96%
CC1CCCN1c1nccc(-c2cnn3ncccc23)n1 (centres unmarked) — remaining binding (binding; 1 µM): 100%
CCCCN(CCCC)C(=O)CN1C[C@@H](c2cc(OC)c3c(c2)OCO3)[C@H](C(=O)O)[C@H]1CC(C)(C)CCC — remaining binding (cell-free assay; competition with immobilised ligand; 1 µM): 99%
